# Assay results collected from several papers.
# Lines come from different studies, so protocols differ.
# Read-out: cell growth or viability
SMILES,cell line,technique,concentration,time,measurement,result
c1cc2c(cc1CNCC1(N3CCCC3)COC1)OCCO2,GBM6,,30 µM,48 h,viability,101%
COc1c(OCCCN2CCOCC2)ccc2c1N=C(NC(=O)c1cnc(N)nc1)N1CCN=C21,KPL4,,,,EC50,3.7 nM
COc1cccc(Oc2ccccc2NC(=O)CNC(=O)c2cccc3ccccc23)c1,SK-MEL-28,SRB,,48 h,GI50,4370 nM
Cc1ccc(/C=C2/SC(=Nc3ccccc3)NC2=O)c(C)c1,HEK293,,,,IC50,> 10000 nM
COc1ccc(-c2ccc(-c3ccc(C(=N)N)nc3)s2)cc1,SF-539,SRB,,,GI50,1730 nM
Cc1[nH]c(C)c(C(F)(F)F)c(=O)c1-c1ccc(Oc2ccc(OC(F)(F)F)cc2)cc1,HEK293,,,,IC50,> 10000 nM
C=CC(=O)N1CCC[C@@H](n2nc(-c3ccc(Oc4ccccc4)cc3)c3c(N)ncnc32)C1,Rec1,ATP luminescence,,72 h,GI50,3300 nM
CCN(c1cc(-c2ccc(CN3CCOCC3)cc2)cc(C(=O)NCc2c(C)cc(C)[nH]c2=O)c1C)C1CCOCC1,KARPAS-422,,,8 days,GI50,250 nM
COc1ccc(-c2ccc(-c3ccc(C(=N)N)nc3)s2)cc1Cl,SK-MEL-28,SRB,,,GI50,1730 nM
FC1CCN(C2(CNCc3ccc(-c4ccccc4)o3)COC2)C1 (centres unmarked),GBM6,,30 µM,48 h,viability,72.7%
CCCCc1n(Cc2ccc3ccccc3n2)cc[n+]1Cc1ccc2ccccc2n1,NCI-H322M,SRB,,,TGI,16300 nM
Fc1ccc2[nH]cc(CNCC3(N4CCC(F)C4)COC3)c2c1 (centres unmarked),GBM6,,30 µM,48 h,viability,77.6%
COc1ccc2c(NN=Cc3ccc(Cl)cc3)ccnc2c1,HEK293,,,,IC50,> 10000 nM
c1ccc(-c2ccc(CNCC3(N4CCCC4)COC3)s2)cc1,T98G,,30 µM,48 h,viability,69%
CC(=O)c1c(C)c2cnc(Nc3ccc(N4CCNCC4)cn3)nc2n(C2CCCC2)c1=O,HCC1428,resazurin,,,GI50,600 nM
Fc1ccc2c(CNCC3(N4CCC(F)C4)COC3)c[nH]c2c1 (centres unmarked),T98G,,30 µM,48 h,viability,96.4%
Cc1nc2ccc(-c3ccc(OC(F)(F)F)cc3)cc2c(O)c1C#N,HEK293,,,,IC50,> 10000 nM
COc1c(OCCCN2CCOCC2)ccc2c1N=C(NC(=O)c1cnc(N)nc1C)N1CCN=C21,KPL4,,,,EC50,2.3 nM
Cc1cccc2cc(CNCC3(N4CCCC4)COC3)cnc12,GBM6,,30 µM,48 h,viability,104%
CC#CC(=O)N1CC[C@@H](n2cc(-c3ccc(Oc4c(F)cccc4F)cc3)c3c(N)n[nH]c(=O)c32)C1,KARPAS-422,ATP luminescence,,72 h,GI50,12100 nM
Cc1[nH]c2ccc(C#N)cc2c(=O)c1Br,HEK293,,,,IC50,> 10000 nM
c1cc2cc(CNCC3(N4CCCC4)COC3)ccc2[nH]1,T98G,,30 µM,48 h,viability,98.2%
Cn1cc(-c2cc(N3CCCCS3(=O)=O)ccc2Oc2ccc(F)cc2F)c2c(F)c[nH]c2c1=O,TMD8,CCK-8,,72 h,GI50,9.3 nM
Cc1[nH]c(C)c(-c2ccc(OCCCCSc3ccncc3)cc2)c(=O)c1Br,HEK293,,,,IC50,> 10000 nM
c1ccc(-c2n(Cc3ccc4ccccc4c3)cc[n+]2Cc2ccc3ccccc3c2)cc1,NCI-H322M,SRB,,,TGI,2820 nM
Cc1[nH]c(C)c(-c2ccc(CCc3ccc(C(F)(F)F)cc3)nc2)c(=O)c1Cl,HEK293,,,,IC50,> 10000 nM
COc1cc(-c2ccc(-c3ccc(C(=N)N)nc3)s2)cc(OC)c1OC,SF-539,SRB,,,GI50,1610 nM
Cc1[nH]cc(Br)c(=O)c1-c1ccc(Oc2ccccc2)cc1,HEK293,,,,IC50,> 10000 nM
c1ccc(-c2ccc(CNCC3(N4CCCC4)COC3)o2)cc1,GBM6,,30 µM,48 h,viability,80.5%
